Assay outcomes as filed in PubChem BioAssay.
STK33 kinase inh: inhibitors of human STK33 kinase | inhibition, % at 10 µM | Q9BYT3 | 320,000 tested, 0.073% active | purified STK33, MBP phosphorylation, ADP-Glo luminescence;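 active means inhibition at or above 25%, using the most active replicate where run in duplicate; inactive means inhibition below 25%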
CDK5 p35 inh: blocks human CDK5/p35 kinase activity; inhibition, % at 10 µM; Recombinant CDK5/p35, ADP-Glo luminescence, 60 min; Q00535+Q15078; 330,000 tested, 0.01% active;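 active means highest replicate inhibition of at least 50% and at least 75% of replicates reaching 50%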;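 further: plate controls were DMSO neutral control for no effect and GW8510 at 10 µM for full effect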
DYRK1A inh: inhibitors of rat Dyrk1A kinase; Q63470; ADP-Glo luminescence, NFATc1 peptide; inhibition, % at 12.5 µM; 310,000 tested, 0.43% active; in the data active means inhibition above about 50%;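 further: plate controls were vehicle with enzyme for no effect and no enzyme for full effect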
GSK3beta inhib: human GSK3beta kinase inhibition | GST-GSK3beta kinase, ADP-Glo luminescence, 60 min; stronger effect = lower value | AID 2097 | activity score (negative = inhibition), % at 10 µM | P49841 | 300,000 tested, 0.038% active;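 active means more than half of replicate wells score below -50%, meaning over 50% inhibition versus plate controls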;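 further: 0% = median DMSO wells and -100% = median GW8510 positive control wells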
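Assay system: GST-fused GSK3beta enzyme, cell-free / Medium: Tris pH 7.5 buffer with MgCl2, DTT, BSA, heparin / Also added: peptide substrate plus 25 µM ATP (final) / Compound: 10 µM single point / Timing: kinase reaction with compound 60 min at room temperature / Detection: ADP-Glo luminescence / Benchmarks: DMSO neutral wells and GW8510 at 20 µM as positive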
GSK3 alpha inh: blocks human GSK-3 alpha kinase | P49840 | ADP-Glo luminescence, 60 min | inhibition, % at 10 µM | 320,000 tested, 0.1% active;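 active means more than half of replicates show inhibition above 20%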;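 further: GST-tagged GSK-3 alpha with peptide substrate and 25 µM ATP; 0% = DMSO neutral wells and 100% = GW8510 positive control wells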
Target sequence (P49840 whole entry, looked up): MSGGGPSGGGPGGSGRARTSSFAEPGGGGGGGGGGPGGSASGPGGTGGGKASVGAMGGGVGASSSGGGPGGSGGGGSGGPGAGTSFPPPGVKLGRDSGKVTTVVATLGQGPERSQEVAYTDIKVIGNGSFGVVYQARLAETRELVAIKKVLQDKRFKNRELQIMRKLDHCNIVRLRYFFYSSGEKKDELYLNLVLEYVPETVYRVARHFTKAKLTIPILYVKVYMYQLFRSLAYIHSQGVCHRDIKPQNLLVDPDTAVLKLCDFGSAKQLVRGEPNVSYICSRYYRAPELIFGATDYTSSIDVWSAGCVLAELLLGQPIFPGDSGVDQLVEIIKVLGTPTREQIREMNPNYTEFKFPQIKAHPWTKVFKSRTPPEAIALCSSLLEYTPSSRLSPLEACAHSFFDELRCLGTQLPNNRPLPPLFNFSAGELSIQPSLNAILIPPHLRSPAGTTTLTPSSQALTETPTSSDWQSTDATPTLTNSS
ADP-Glo artifact: counter-screen for Dyrk1A inhibitors: ADP-Glo luciferase artifacts. shares compounds with DYRK1A inh. ADP-Glo luciferase artifact assay, no Dyrk1A, luminescence. AC50, µM (doses to about 12 µM), for inactives: top-dose activity change, negative = inhibition. 1,300 tested, under 10 active;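 active means fitted half-maximal dose AC50 no more than ten times the top valid tested dose, with luminescence dropping as dose rises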
An asterisk follows results filed as active; x = no result shown. This is one part of a sample in which hits are shown more often than they occur.

SMILES	STK33 kinase inh	CDK5 p35 inh	DYRK1A inh	GSK3beta inhib	GSK3 alpha inh	ADP-Glo artifact
O=C(CSc1nnc(-c2ccccn2)n1Cc1ccco1)c1ccc(-c2ccccc2)cc1	0.7	-2.2	-0.5	-2.4	-2.9	x
COCCCNc1nc(N)c([N+](=O)[O-])c(NCc2ccccc2)n1	-1.7	0.6	10.8	-1.4	3.1	x
CCC(C)NC(=O)C1CCCN(S(=O)(=O)c2ccc3c(c2)CC(C)N3C(=O)C2CC2)C1 (stereo not drawn)	-1.9	0.2	57.6*	1.9	1.1	10.7%
c1cncc(-c2nc3ccccc3[nH]2)c1	4.7	1.2	51.1*	-0.8	-1.7	9.8%
Cc1nc(NC(=O)c2ccccc2)sc1-c1csc(NCc2ccco2)n1	x	1.3	66.6*	-3.0	x	7.3%
CC(=O)Nc1cccc(-c2nn[nH]n2)c1	0.0	0.4	41.9	1.7	7.4	x
Cc1ccc(NC(=S)Nc2ccc3cn[nH]c3c2)cc1	9.3	-4.0	63.4*	0.7	-1.9	11.7%
c1nc(N2CCCCCC2)c2[nH]cnc2n1	10.0	3.9	10.9	-2.2	27.9	x
C=CS(=O)(=O)c1c2cc(OC)ccc2nc2ccc(OC)cc12	x	1.6	60.5*	x	x	6.1%
O=c1c2ccccc2nnn1CSc1nnc(-c2ccc3c(c2)OCO3)o1	-0.7	0.4	55.8*	-24.3	44.3	8.1%
O=C(CSc1nc(COc2ccccc2)nc2ccccc12)NC1CCCC1	-0.9	-1.3	-1.1	1.8	2.2	x
COc1ccc2nc(Cl)cc(Cl)c2c1	0.1	-1.5	-5.2	2.7	-2.6	x
O=C1NC(=S)SC1=Cc1ccc2c(c1)OCO2	x	0.9	48.8	x	x	x
COc1cccc(/C=N/n2c(C3CCCCC3)n[nH]c2=S)c1O	1.9	1.7	52.6*	0.3	23.7	10.9%
CN(C)C(CNC(=O)CNC(=O)Cc1cccc2ccccc12)c1ccccc1 (stereo not drawn)	-2.1	-2.1	-3.7	1.0	-4.6	x
Cc1ccsc1/C=N/Nc1ncnc2nc[nH]c12	9.0	43.0	53.8*	-26.3	45.8	2.1%
Cc1ccc(C(=O)Nc2ccnc(-c3cccnc3)n2)cc1	x	-0.2	59.6*	-2.9	2.4	9.1%
CN(C)S(=O)(=O)c1cccc2c1C(=O)c1ccccc1C2=O	0.1	1.0	2.8	2.4	1.3	x
COc1ccc(CCNC(=S)NC(=O)c2cc(OC)c(OC)c(OC)c2)cc1OC	1.2	-0.1	2.9	3.6	1.3	x
CCC(C(=O)Nc1ccc(OC)c(Cl)c1)c1ccccc1 (stereo not drawn)	x	-0.9	6.1	2.8	x	x
O=C1C=CC(O)(c2cc(=O)c3c(O)cc(O)cc3o2)C=C1	38.4*	19.2	50.7*	-0.9	26.3	7.8%
O=C(COC(=O)c1ccc[nH]c1=O)NCCc1ccc(Cl)cc1Cl	-1.6	-5.8	-5.6	0.7	x	x
COC(=O)c1cc(NC(=O)Nc2cccc(Cl)c2)ccc1Cl	-0.5	-0.3	53.2*	-2.2	0.4	10.3%
CCCCOc1cccc(C(=O)NC(=S)Nc2ccc(Cl)c(C(=O)O)c2)c1	-1.5	0.7	66.2*	-1.6	-4.3	10.8%
COc1cc(/C=C2\SC(=S)N(NC(=O)c3ccc(O)c(OC)c3)C2=O)ccc1O	2.9	1.5	42.1	0.1	1.9	x
SMILES	STK33 kinase inh	CDK5 p35 inh	DYRK1A inh	GSK3beta inhib	GSK3 alpha inh	ADP-Glo artifact
CC1CCC(C(C)C)C2=C1C(C#N)(C#N)C(C#N)(C#N)C(c1ccccc1)N2 (stereo not drawn)	11.9	-0.3	54.2*	-16.0	33.9	7.1%
c1ccc2c(-c3ccncc3)c[nH]c2c1	7.4	0.7	76.0*	1.4	0.9	8.4%
CC(=O)C1=C(C)NC(=O)NC1c1cccc([N+](=O)[O-])c1O (stereo not drawn)	0.2	-3.4	2.7	-3.5	1.3	x
CCC(=O)Nc1c(C#N)c2nc3ccccc3nc2n1-c1ccccc1C	0.3	-0.9	55.0*	-5.0	13.6	8.3%
Cc1ccccc1/C=N/Nc1ncnc2nc[nH]c12	8.3	21.8	62.8*	-36.0	54.1*	8.0%
O=C(Nc1ccccc1)Nc1ccncc1	1.2	2.9	11.9	0.4	-1.5	x
COc1cc(/C=C2\SC(=S)N(NC(=O)c3cccc(O)c3)C2=O)ccc1O	0.5	3.2	61.4*	-8.9	2.4	5.0%
CN1C(C(=O)c2ccccc2)=C(N)c2ccccc2S1(=O)=O	-0.5	3.0	19.5	-0.6	0.3	x
COc1cc(/C=N/n2c(-c3cc(C)[nH]n3)n[nH]c2=S)cc(OC)c1OC	0.1	0.5	-7.9	-3.1	7.9	x
O=C(Nc1ccc(F)cc1F)c1csc(-c2ccncc2)n1	1.2	-3.2	52.0*	-3.0	1.8	6.8%
Cc1ccc(C(=O)Nc2ccc3ccccc3n2)cc1	0.9	0.5	21.0	2.6	-2.1	x
Cc1[nH]ccc2c1[nH]c1cc(=O)ccc12	3.2	9.4	93.1*	0.0	4.2	8.0%
O=C(Nc1ccc(Cl)c(Cl)c1)Nc1nccs1	3.1	0.0	2.9	-0.5	-1.7	x
Cc1oc(-c2cccs2)nc1CN1CC[C@@](O)(c2ccccc2)[C@H]2CCCC[C@@H]21	-1.0	0.8	3.2	-2.0	-0.8	x
c1ccc(CCCNCC2COc3ccccc3O2)cc1 (stereo not drawn)	-0.6	-3.6	4.0	1.6	x	x
COc1ccc2c(c1)C(=O)N1[C@H]3c4cc(C)ccc4OC[C@@H]3[C@H](c3ccccc3)[C@]1(C)C(=O)N2	0.6	-0.4	54.9*	x	-2.0	15.5%
CCCn1c(NCc2ccco2)nc2c1c(=O)n(C)c(=O)n2C	-1.6	1.2	-2.3	-6.8	0.1	x
Oc1ccc(-c2nc3ncccn3c2Nc2ccc3c(c2)OCO3)cc1	1.9	1.7	59.5*	-1.4	52.8*	7.8%
O=C1CCCc2c1cc(C(=O)NCCCN1CCOCC1)c(=O)n2-c1ccc(Cl)cc1	1.0	-1.9	58.0*	-2.8	0.7	11.6%
O=C(COc1ccccc1)Nc1cccc(-c2cn3cccnc3n2)c1	2.8	1.1	53.9*	1.4	2.1	8.4%
CCN1CCN(C(=O)c2ccc3c(Cl)c4c(nc3c2)CCCC4)CC1	1.2	0.8	2.8	1.5	x	x
Cc1cccc(Nc2cc(C)c3c(O)cccc3n2)c1C	-0.1	-1.6	68.0*	-0.9	1.6	7.2%
O=c1cc[nH]c2c1ccc1c(=O)cc[nH]c12	4.8	0.8	0.7	-0.2	2.1	x
COc1ccccc1OCC(=O)Nc1ccc(S(=O)(=O)Nc2onc(C)c2C)cc1	1.2	0.3	-1.1	2.4	-2.7	x
N=C(N)c1ccc(N=Nc2c(O)ccc3c2[nH]c2ccccc23)cc1	x	32.7	78.3*	x	x	6.1%
CC(C)C[C@H]1COCCS(=O)(=O)N1Cc1cccc(Cl)c1	0.3	0.7	50.6*	-7.2	5.8	8.4%
CCc1ccc(NC(=O)CCNC(=O)Cn2ccc3ccccc3c2=O)cc1	-0.6	-0.1	1.5	1.6	0.3	x
O=C(COc1ccccc1)Nc1cccc(-c2nn[nH]n2)c1	4.0	3.6	70.4*	-1.3	20.4	7.2%
COC(=O)c1[nH]c2cc(OC)ccc2c1N	2.1	1.6	74.5*	0.8	x	10.5%
